Where two headings read alike, the source gives them in different places.
Tested on: endogenous GRK2/3
Type: cell-based, human
Details: 30-μM compound 101, 30 min
Outline: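 HEK 293 cells PEI-transfected with mem-Citrine-SH3, Rluc8-β-arrestin 2, HA-hCB2 and empty vector, then replated on PDL. Equilibrated ~30 min in phenol red-free DMEM with 1 mg/mL fatty acid-free BSA and 10 mM HEPES, then given 30 µM test compound or vehicle for 30 min.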

Measured: reduction of β-arrestin 2 translocation to CB2

Cn1c(CNc2cccc(C(=O)NCc3ccccc3C(F)(F)F)c2)nnc1-c1ccncc1 [compound 101]
approximately 15%: stimulation with 1-μM AMB-FUBINACA | stimulation with 10-μM CP55940 | stimulation with […] 2-AG

Source: article PMC12591375 (British journal of pharmacology, 2022)
